In PubChem BioAssay AID624397 (The Scripps Research Institute Molecular Screening Center, 2012):
pIC50: −log10 of the molar value.

Test system: MCF7 proliferation, sulforhodamine B absorbance, 7-10 days
Assay: MCF7 cell proliferation inhibition, late-stage follow-up, counter-screen for AHR activator project, absorbance, set 2 (AID 624397)
How it was run: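 System: MCF7 human ER-positive breast cancer cells; Buffer or medium: a-MEM growth medium with 10% fetal bovine serum; Timing: dosing from 24 h after plating, renewed every 48 h, 37 °C; Measured by: SRB absorbance at 490 nm, 650 nm background removed; Repeats: at least triplicates.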

SMILES | pIC50
Cc1ccc(-c2cc(-c3cccc(F)c3)n[nH]2)c(O)c1 | 5.52
Cc1ccc(-c2cc(-c3ccc(F)cc3)n[nH]2)c(O)c1 | 5.52
Cc1ccc(-c2cc(-c3ccc(Cl)cc3)n[nH]2)c(O)c1 | 5.52
